Fewer inactive variants are shown than the library holds.
B1: tRNA (parent)
chain: GUUCCGUUGGCGUAAUGGUAACGCGUCUCCCUCCUAAGGAGAAGACUGCGGGUUCGAGUCCCGUACGGAACG

Variants of: B1
Assay: yeast fitness relative to wild type (ratio to wild type); higher = fitter; tRNA-Arg(CCU), competitive growth, 37 C, YPD
How it was run: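 Genotype frequency changes were the basis for Darwinian fitness relative to wild type. The frequencies came from 100-nucleotide paired-end sequencing of gene amplicons from the start population and each end population of pooled yeast strains with tRNA-Arg(CCU) gene variants at the native locus. Competition ran in YPD at 37°C for 24 hours in six replicates, genotypes needed ≥ 100 starting reads, and estimates < 0.5 were set to 0.5.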

Row | Variant | yeast fitness
1 | GUUCCGUUGGCGUAAUGGUAACGCGUCUCCCGCCGCAGGAGAAGACUGCGGGUUCGAGUCCCGUACGGAACG [U32G U35G A36C] | ≤ 0.5
2 | GUUCCGUUGGCGUAAUGGUAACGCGUCUCCCGCCUAAGGAGAAGACGGCGGGUUCGAGUCCCGUACGGAACG [U32G U47G] | ≤ 0.5
3 | GUUCCGUUGGCGUAAUGGUAACGCGUCUCCCUAUUAAGGAGAAGACUGCGGGUUCGAGUCCCGUACGGAACG [C33A C34U] | ≤ 0.5
4 | GUUCCGUUGGCGUAAUGGUAACGCGUCUCCCUACUAAGGAGAAGACUGCAGGUUCGAGUCCCGUACGGUCCG [C33A G50A A69U A70C] | ≤ 0.5
5 | GUUCCGUUGGCGUAAUGGUAACGCGUCUCCCUACUAAGGAGAAGAAUGCGGGUUCGAGUCCCGUACAGAACG [C33A C46A G67A] | ≤ 0.5
6 | GUUCCGUUGGCGUAAUGGUAACGCGUCUCCCUACUAAGGAGAAGACUCCGGGUUCGAGUCCCGUACGGGACG [C33A G48C A69G] | 0.684
7 | GUUCCGUUGGCGUAAUGGUAACGCGUCUCCCUACUAAGAAGAAGACUGCCGGUUCGAGUCCCGUACCGAACG [C33A G39A G50C G67C] | 0.573
8 | GUUCCGUUGGCGUAAUGGUAACGCGUCUCCCUACUAAGGAGGAGACUGCGGGUUCGAGUCCCGUACGGAACG [C33A A42G] | 0.583
9 | GUUCCGUUGGCGUAAUGGUAACGCGUCUCCCUACUAAGGAGAAGACUGCGGAUUCGAGUCCCGUACGGAACG [C33A G52A] | ≤ 0.5
10 | GUUCCGUUGGCGUAAUGGUAACGCGUCUCCCUACUAAGGAGAAGAAUGCGGGUUCGAAUCCCGUACGGAGCG [C33A C46A G58A A70G] | ≤ 0.5
11 | GUUCCGUUGGCGUAAUGGUAACGCGUCUCCCUACUAAGGAGGAGACUGCGGGUCCGAGUCCUGUACGGAACG [C33A A42G U54C C62U] | 0.637
12 | GUUCCGUUGGCGUAAUGGUAACGCGUCUCCCUACUAAGGAGAAGACUGCGGGUUCGAGUCCCGUACGGGACG [C33A A69G] | 0.655
13 | GUUCCGUUGGCGUAAUGGUAACGCGUCUCCCUACUAAGGAGAAGACUGUGGAUUCGAGUCCCGUACGGAACG [C33A C49U G52A] | ≤ 0.5
14 | GUUCCGUUGGCGUAAUGGUAACGCGUCUCCCUACUUGGGAGAAGACUGCGGGUUCGAGUCCCGUACGGAACG [C33A A36U A37G] | ≤ 0.5
15 | GUUCCGUUGGCGUAAUGGUAACGCGUCUCCCUACUAAGAAGAAGACUGCGGCUUGGAGUCCCGUACGGAACG [C33A G39A G52C C55G] | ≤ 0.5
16 | GUUCCGUUGGCGUAAUGGUAACGCGUCUCCCUACUAAGCAGAAGACUGUGGGUACGAGUCCCCUACAGAACG [C33A G39C C49U U54A G63C G67A] | ≤ 0.5
17 | GUUCCGUUGGCGUAAUGGUAACGCGUCUCCCUACUAAGGAGAAGACUGAGGGUUCGAGUACCGUACGGAACG [C33A C49A C60A] | 0.714
18 | GUUCCGUUGGCGUAAUGGUAACGCGUCUCCCUACUAAGGAGAAGACUGCGCGUUCGAGUCCGGUACGGAACG [C33A G51C C62G] | ≤ 0.5
19 | GUUCCGUUGGCGUAAUGGUAACGCGUCUCCCUACUAAGGAGAAGACUGCGGAUUCGAGUCCCGUUCGGAACG [C33A G52A A65U] | ≤ 0.5

Row | Variant | yeast fitness
20 | GUUCCGUUGGCGUAAUGGUAACGCGUCUCCCUACUUAGGAGAAGACUGCGGGUUCGAGUCCCGUAUGGAACG [C33A A36U C66U] | ≤ 0.5
21 | GUUCCGUUGGCGUAAUGGUAACGCGUCUCCCUACUAAGGAGAAGACUGUGGGUUCGAGUCCCGUAUGGAACG [C33A C49U C66U] | 0.524
22 | GUUCCGUUGGCGUAAUGGUAACGCGUCUCCCUACUACGGAGAAGACUGCGGGUUCAAGUCCCGUGUGGAACG [C33A A37C G56A A65G C66U] | ≤ 0.5
23 | GUUCCGUUGGCGUAAUGGUAACGCGUCUCCCUACUAAGGAGAAGACUGCGGGUUUGAGUCCCGUACGGAACG [C33A C55U] | 0.581
24 | GUUCCGUUGGCGUAAUGGUAACGCGUCUCCCUACUAAGGAGAAGUCUGCGGGUUCGAGUCCCGUAAGGAACG [C33A A45U C66A] | ≤ 0.5
25 | GUUCCGUUGGCGUAAUGGUAACGCGUCUCCCUACUCAGGAGAAGACUGCGGGUUCGAGUCCCGUACGGAACG [C33A A36C] | 0.526
26 | GUUCCGUUGGCGUAAUGGUAACGCGUCUCCCGCCGCAGGAGAAGACUGCGGGUCCGAGUCCCGUACGGAACG [U32G U35G A36C U54C] | ≤ 0.5
27 | GUUCCGUUGGCGUAAUGGUAACGCGUCUCCCGCCUAAGGAGAAGACUGCGGGUUCGAGUCCCAUACGGAACG [U32G G63A] | 0.557
28 | GUUCCGUUGGCGUAAUGGUAACGCGUCUCCCUACUAAGGGGGAGACUGCGGGUUCGAGUCCCGUACGGAACG [C33A A40G A42G] | 0.564
29 | GUUCCGUUGGCGUAAUGGUAACGCGUCUCCCUACUAAGGUGAAGACUGCGGGCUUGAGUCCUGUACGGAACG [C33A A40U U53C C55U C62U] | ≤ 0.5
30 | GUUCCGUUGGCGUAAUGGUAACGCGUCUCCCUACUAAGGAGAAGAUUGCGGGUUCGAGUCGCGUACGGAACG [C33A C46U C61G] | ≤ 0.5
31 | GUUCCGUUGGCGUAAUGGUAACGCGUCUCCCUACUAAGGAGAAGACUCCGGGUUCGAGUCCCGUACGGAGCG [C33A G48C A70G] | ≤ 0.5
32 | GUUCCGUUGGCGUAAUGGUAACGCGUCUCCCUACUAGGCAGAAGACUGCGGGUUUGAGUCCCGUACGGAACG [C33A A37G G39C C55U] | ≤ 0.5
33 | GUUCCGUUGGCGUAAUGGUAACGCGUCUCCCUACUAAGGAGAAGUCUGCGGGUUCGAGUCCCGUACGGACCG [C33A A45U A70C] | 0.512
34 | GUUCCGUUGGCGUAAUGGUAACGCGUCUCCCUACUAAGGAGAAGGCUGUGGGUUCGAGUCCCGUACGGAUCG [C33A A45G C49U A70U] | ≤ 0.5
35 | GUUCCGUUGGCGUAAUGGUAACGCGUCUCCCGCCUAAGGAGAAGACUACGGGUUCGAGUCCCGUACGGAACG [U32G G48A] | 0.616
36 | GUUCCGUUGGCGUAAUGGUAACGCGUCUCCCUACUAACGAGAGGACUGCGGGCUCGAGUCCCGUACGGAACG [C33A G38C A43G U53C] | 0.547
37 | GUUCCGUUGGCGUAAUGGUAACGCGUCUCCCUACUAAGGAGAAGACUGCGGGUUCGAGUGCCGUACGGAGCG [C33A C60G A70G] | ≤ 0.5
38 | GUUCCGUUGGCGUAAUGGUAACGCGUCUCCCGCCUAAGGAGAAGACUGCGGGUUCGACUCCCGUUCGGAACG [U32G G58C A65U] | ≤ 0.5
